# GRIN3A LBD mod: binders of NR3A ligand-binding domain, primary screen, biophysical, differential scanning fluorimetry, uHTS. hit rate 2.5% among 340,000. Tm shift relative to glycine control, % at 25 µM. NR3A LBD differential scanning fluorimetry, Tm shift; 0% = protein alone, 100% = glycine-bound protein. Glutamate receptor ionotropic, NMDA 3A (GRIN3A) ligand-binding domain;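 active means melting temperature shift of at least 10% of the positive control shift, at one fixed dose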
# ATG4B inh: ATG4B protease inhibitors, primary screen, biochemical, fluorescence, uHTS; hit rate 0.51% among 340,000; Cysteine protease ATG4B (Homo sapiens), Q9Y4P1; AID 504462, 2011; inhibition, % at 8.33 µM; ATG4B cleavage of LC3-PLA2, NBD-HPC fluorescence, 1 h; in the data active means inhibition above about 40%
# Target sequence (Q9Y4P1 whole entry, looked up): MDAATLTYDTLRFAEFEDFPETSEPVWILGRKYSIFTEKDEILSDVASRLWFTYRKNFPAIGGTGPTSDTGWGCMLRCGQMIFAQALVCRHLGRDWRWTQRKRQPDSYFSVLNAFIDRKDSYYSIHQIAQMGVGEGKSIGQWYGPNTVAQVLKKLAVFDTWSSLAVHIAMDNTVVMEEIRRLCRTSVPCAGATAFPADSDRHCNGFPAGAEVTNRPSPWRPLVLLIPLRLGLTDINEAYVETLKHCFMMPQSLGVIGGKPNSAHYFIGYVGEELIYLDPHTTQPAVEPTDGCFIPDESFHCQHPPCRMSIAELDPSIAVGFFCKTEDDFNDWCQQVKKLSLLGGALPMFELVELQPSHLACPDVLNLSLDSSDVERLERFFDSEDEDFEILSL
# UCH37 inh: inhibitors of human UCH37 deubiquitinase, primary screen, biochemical, Ub-AMC cleavage, fluorescence. AID 588478, 2011. inhibition, % (concentration not given with the values). purified proteasome/UCH37. hit rate 0.33% among 330,000. Ubiquitin carboxyl-terminal hydrolase isozyme L5 (Homo sapiens), Q9Y5K5;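 active means mean inhibition over replicate wells above about 20%, limit read from the data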;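 further: 0% = compound-free wells with enzyme and 100% = wells lacking proteasome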
#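 assay system = human UCH37 enzyme supplied as purified proteasome complex | amount = proteasome at 0.15 nM in the dispensed enzyme solution | schedule = 30 min compound-proteasome preincubation then 25 min substrate reaction, room temperature | measured by = fluorescence, ex 355 nm, em 460 nm | benchmarks = no-proteasome wells (full inhibition) and compound-free wells (no inhibition)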
# NadD inh: inhibitors of S. aureus NadD, primary screen, biochemical, colorimetric, uHTS. AID 602399, 2012. Nicotinate-nucleotide adenylyltransferase NadD (Staphylococcus aureus N315). hit rate 0.78% among 360,000. inhibition, % at 20 µM. purified NadD enzyme, colorimetric absorbance read-out; in the data active means inhibition above about 26%
# SENP1 FRET inh: human SENP1 catalytic domain inhibitors, primary screen, biochemical, FRET, uHTS | Sentrin-specific protease 1 (Homo sapiens), Q9P0U3 | recombinant SENP1 catalytic domain, CyPet-SUMO1-YPet FRET cleavage | inhibition, % at 10 µM | hit rate 0.21% among 360,000 | AID 624204, 2012;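 active means inhibition at least 30% at 10 µM, raw YFP signal under a set limit, fluorescence ratio 0.5 to 1.5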;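 further: 0% = enzyme with DMSO and 100% = no enzyme wells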
#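 system = hSENP1 catalytic domain, recombinant | reagent = SFCypet-SUMO1-SFYpet substrate at 25 nM | doses = one dose per compound, 10 µM, 0.5% DMSO | incubation = enzyme reaction for 50 min at room temperature, dark | measured by = FRET, CFP and YFP emission | controls = no-enzyme low, enzyme-DMSO high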
# Numbers without * were called inactive; i = inactive; · = no result given. A selection: hits, their analogues and other compounds. The true share with any hit is near 3.6%.
SMILES,GRIN3A LBD mod,ATG4B inh,UCH37 inh,NadD inh,SENP1 FRET inh
CC(=NO)c1ccco1,·,·,0,·,·
COc1cc(C=NNC(N)=O)ccc1OCC(=O)Nc1ccc(C)c(C)c1,·,·,1,·,·
COc1ccccc1CNC(=O)C1CCC(=O)N(CCCN2CCCC2=O)C1 (stereo not drawn),3,11,0,4,2
COc1ccc(F)cc1-c1cc(C(=O)Nc2cccnc2)[nH]n1,·,·,·,1,-1
COc1cccc(N=Nc2c(=O)[nH]n3c(=O)c4c([nH]c23)CCC4)c1,0,4,20*,19,4
Cc1ccc(NC(=S)NNC(=S)Nc2cccc(C(F)(F)F)c2)cc1,34*,11,·,23,1
O=C(O)COc1ccccc1C(Nc1ccccn1)c1cc(Cl)c2cccnc2c1O (stereo not drawn),-2,15,3,38*,1
O=C(NCCc1nc2ccccc2[nH]1)c1cc([N+](=O)[O-])cc([N+](=O)[O-])c1,11*,-1,1,-11,1
CC(=O)c1c(C)[nH]c(C(=O)Nc2nc(-c3ccc(-c4ccccc4)cc3)cs2)c1C,11*,-18,-22,16,0
CC1CCCN(S(=O)(=O)c2ccc(S(=O)(=O)N3CCCN(Cc4ccccc4)C3)cc2)C1 (stereo not drawn),-2,-3,1,-8,1
Cc1[nH]c2ccccc2c1/C=N/NC(=O)C1CC1(c1ccccc1)c1ccccc1 (stereo not drawn),12*,8,·,18,21
O=C(Nc1ccccn1)c1ccc2nc(-c3ccccc3)c(-c3ccccc3)nc2c1,·,·,-12,·,·
Cc1c2n(c3ccccc13)CCC2=NO,·,·,-6,·,·
Cc1ccn2cc(-c3ccc(NC(=O)c4ccco4)cc3)nc2c1,29*,-4,4,-3,1
Cc1cc(C)cc(NC(=S)Nc2ccc(Cl)c(Cl)c2)c1,22*,33,3,1,2
Cc1nc(NC(=O)c2ccc(F)cc2)sc1C(=O)Nc1ccc2c(c1)CCC2,5,-11,-24,-4,0
COc1ccccc1Oc1ccc(NC(=O)c2ccccc2C)cc1,0,10,6,-2,-1
CCOc1ccccc1-c1nc(-c2ccc(NC(=O)c3ccc(Br)o3)cc2)no1,16*,-2,-8,·,·
COCCCN=CC1=C(O)CC(c2ccccc2)CC1=O (stereo not drawn),-2,3,2,-4,1
Cc1ccc(OC(C)C(=O)Nc2ccc(S(=O)(=O)Nc3cc(C)on3)cc2)cc1 (stereo not drawn),16*,0,0,1,1
CCCCNC(=O)c1c(N)n(N=Cc2ccccn2)c2nc3ccccc3nc12,·,·,6,·,·
CC(=O)c1ccc(NC(=S)NCc2ccc(Cl)cc2Cl)cc1,16*,11,5,-2,1
COc1cc(/C=C2/SC(=NCc3ccccc3)N(Cc3ccccc3)C2=O)ccc1O,13*,4,4,9,-23
Cc1[nH]c2ccccc2c1C=NNC(=O)c1cc(-c2ccncc2)nc2ccccc12,·,·,6,·,·
N#CC1=C(N)N2C(=C(C#N)C1c1cccc(Br)c1)Nc1ccccc12 (stereo not drawn),24*,2,5,10,-26
Cc1cc(NC(=O)CSc2ccc(-c3nc4cc(C)c(C)cc4[nH]3)cn2)no1,6,-7,-6,22,-19
O=C(NC(=O)c1c(F)cccc1F)ON=C1CCCc2occc21,·,·,-2,·,·
Cc1cc(C=NNC(=O)Cn2c3ccccc3c(=O)c3ccccc32)c(C)n1-c1ccc(Cl)cc1,·,·,-8,·,·
O=C(CCNc1n[nH]c(=O)[nH]c1=O)NN=Cc1ccc(C(F)(F)F)cc1,·,·,3,·,·
COc1cc2nc(Nc3cccc(F)c3)nc(N)c2cc1OC,17*,-9,-22,-15,1

# Assay outcomes: PubChem, several laboratories
